How the values were obtained:
EJ [1] = experiment: Antiproliferative activity against human EJ138 cells deficit in CYPs assessed as inhibition of cell growth after 96 hrs by MTT assay; assay type: functional, cell-based
Method in brief: (§1)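 Cells kept as monolayers at 37 °C in 5% CO2: EJ-138 and RT112 in RPMI 1640 with 10% FBS, sodium pyruvate and 2 mM L-glutamine; CHO and CHO-1A1 in DMEM. Compounds were taken from DMSO stocks into medium over 0.001–100 μM, with final DMSO ≤0.1%. Exposure lasted 96 h, then MTT read-out. IC50 values are mean ± SD of at least three independent assays.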

RT-112 = experiment: Antiproliferative activity against human RT112 cells proficient in CYP1A1 assessed as inhibition of cell growth after 96 hrs by MTT assay; assay type: functional, cell-based; settings: RT-112, 96 h; method in brief: as §1
CHO [2] = experiment: Antiproliferative activity against wild type chinese hamster CHO cells deficit in CYPs assessed as inhibition of cell growth after 96 hrs by MTT assay; assay type: functional, cell-based; settings: Cricetulus griseus; method in brief: as §1
CHO [3] = experiment: Antiproliferative activity against chinese hamster CHO cells transfected with CYP1A1 assessed as inhibition of cell growth after 96 hrs by MTT assay; assay type: functional, cell-based; settings: Cricetulus griseus; method in brief: as §1
EJ [4] = experiment: Antiproliferative activity against human EJ138 cells assessed as inhibition of cell growth preincubated for 1 hr with CYP null bactosomes measured after 96 hrs by MTT assay; assay type: functional, cell-based
Method in brief: (§2)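 Compound (50 μM) incubated 1 h at 37 °C with 20 pmol CYP bactosomes (CYP null, 1A1, 1A2, 1B1 or 3A4) in 2 mM NADPH, 1 mM MgCl₂, Tris-HCl pH 7.4. Metabolites were extracted with acetonitrile, centrifuged, and the supernatant dried and taken up in DMSO. EJ138 cells were exposed 96 h and growth read by MTT assay.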

EJ [5] = experiment: Antiproliferative activity against human EJ138 cells assessed as inhibition of cell growth preincubated for 1 hr with human CYP1A1 expressing bactosomes measured after 96 hrs by MTT assay; assay type: functional, cell-based; method in brief: as §2
EJ [6] = experiment: Antiproliferative activity against human EJ138 cells assessed as inhibition of cell growth preincubated for 1 hr with human CYP1A2 expressing bactosomes measured after 96 hrs by MTT assay; assay type: functional, cell-based; method in brief: as §2
EJ [7] = experiment: Antiproliferative activity against human EJ138 cells assessed as inhibition of cell growth preincubated for 1 hr with human CYP1B1 expressing bactosomes measured after 96 hrs by MTT assay; assay type: functional, cell-based; method in brief: as §2
EJ [8] = experiment: Antiproliferative activity against human EJ138 cells assessed as inhibition of cell growth preincubated for 1 hr with human CYP3A4 expressing bactosomes measured after 96 hrs by MTT assay; assay type: functional, cell-based; method in brief: as §2
EJ [9] = experiment: Potentiation factor, ratio of IC50 for antiproliferative activity against human EJ138 cells preincubated for 1 hr with CYP null bactosomes to IC50 for antiproliferative activity against human EJ138 cells preincubated for 1 hr with human CYP1A1 expressing bactosomes; assay type: functional
Method in brief: (§3)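 Potentiation factor = IC₅₀ in EJ138 given control (CYP null) bactosome extract ÷ IC₅₀ with the named CYP isoform extract. Extracts came from 1 h, 37 °C incubations of 50 μM compound with 20 pmol bactosomes plus 2 mM NADPH, 1 mM MgCl₂, Tris-HCl pH 7.4. Cells were exposed 96 h and read by MTT.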

EJ [10] = experiment: Potentiation factor, ratio of IC50 for antiproliferative activity against human EJ138 cells preincubated for 1 hr with CYP null bactosomes to IC50 for antiproliferative activity against human EJ138 cells preincubated for 1 hr with human CYP1A2 expressing bactosomes; assay type: functional; method in brief: as §3
EJ [11] = experiment: Potentiation factor, ratio of IC50 for antiproliferative activity against human EJ138 cells preincubated for 1 hr with CYP null bactosomes to IC50 for antiproliferative activity against human EJ138 cells preincubated for 1 hr with human CYP1B1 expressing bactosomes; assay type: functional; method in brief: as §3
EJ [12] = experiment: Potentiation factor, ratio of IC50 for antiproliferative activity against human EJ138 cells preincubated for 1 hr with CYP null bactosomes to IC50 for antiproliferative activity against human EJ138 cells preincubated for 1 hr with human CYP3A4 expressing bactosomes; assay type: functional; method in brief: as §3
Cytochrome P450 1A1 [13] = biological target: T1, Cytochrome P450 1A1 (Homo sapiens, UniProt P04798); experiment: Drug metabolism assessed as recombinant human CYP1A1-mediated metabolite M1 with m/z of 375.1 formation at 50 uM incubated for 1 hr in presence of reconstituted protein system by LC-MS analysis; assay type: ADME; settings: recombinant enzyme
T1 sequence (P04798 whole entry): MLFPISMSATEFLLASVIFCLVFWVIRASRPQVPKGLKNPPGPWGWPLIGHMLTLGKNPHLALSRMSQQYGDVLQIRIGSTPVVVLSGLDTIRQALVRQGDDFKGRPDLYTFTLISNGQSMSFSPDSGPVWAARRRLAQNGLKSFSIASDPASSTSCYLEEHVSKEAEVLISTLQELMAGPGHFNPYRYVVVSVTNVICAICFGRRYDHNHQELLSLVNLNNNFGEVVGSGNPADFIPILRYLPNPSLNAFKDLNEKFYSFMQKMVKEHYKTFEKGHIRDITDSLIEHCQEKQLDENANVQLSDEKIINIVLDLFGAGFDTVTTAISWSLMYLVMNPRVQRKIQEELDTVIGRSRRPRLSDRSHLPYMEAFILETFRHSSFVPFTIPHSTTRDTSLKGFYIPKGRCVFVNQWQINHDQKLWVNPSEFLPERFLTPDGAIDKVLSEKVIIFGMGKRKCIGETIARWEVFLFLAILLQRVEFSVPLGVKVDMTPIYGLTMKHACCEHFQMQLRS
Method in brief: (§4)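 Substrate at 50 μM with human recombinant CYP1A1 in a reconstituted system: NADPH cytochrome P450 reductase plus freshly prepared DLPC (240 μM) in 100 mM potassium phosphate, pH 7.4. Mixture pre-warmed 3 min at 37 °C, started with NADPH (final 1 mM), incubated 1 h and extracted into dichloromethane. Analysis by reverse-phase HPLC with photodiode array detection and ESI+ quadrupole MS.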

Cytochrome P450 1A1 [14] = biological target: T1, Cytochrome P450 1A1; experiment: Drug metabolism assessed as recombinant human CYP1A1-mediated metabolite M2 with m/z of 345.1 formation at 50 uM incubated for 1 hr in presence of reconstituted protein system by LC-MS analysis; assay type: ADME; settings: recombinant enzyme; method in brief: as §4
Cytochrome P450 1A1 [15] = biological target: T1, Cytochrome P450 1A1; experiment: Drug metabolism assessed as recombinant human CYP1A1-mediated metabolite M3 with m/z of 373.1 formation at 50 uM incubated for 1 hr in presence of reconstituted protein system by LC-MS analysis; assay type: ADME; settings: recombinant enzyme; method in brief: as §4
Cytochrome P450 1A1 [16] = biological target: T1, Cytochrome P450 1A1; experiment: Drug metabolism assessed as recombinant human CYP1A1-mediated metabolite M4 with m/z of 391.1 formation at 50 uM incubated for 1 hr in presence of reconstituted protein system by LC-MS analysis; assay type: ADME; settings: recombinant enzyme; method in brief: as §4
Cytochrome P450 1A1 [17] = biological target: T1, Cytochrome P450 1A1; experiment: Drug metabolism assessed as recombinant human CYP1A1-mediated metabolite M1 with m/z of 327.1 formation at 50 uM incubated for 1 hr in presence of reconstituted protein system by LC-MS analysis; assay type: ADME; settings: recombinant enzyme; method in brief: as §4

| Compound | IC50 (EJ [1]) [µM] | IC50 (RT-112) [µM] | IC50 (CHO [2]) [µM] | IC50 (CHO [3]) [µM] | IC50 (EJ [4]) [µM] | IC50 (EJ [5]) [µM] | IC50 (EJ [6]) [µM] | IC50 (EJ [7]) [µM] | IC50 (EJ [8]) [µM] | Ratio IC50 (EJ [9]) | Ratio IC50 (EJ [10]) | Ratio IC50 (EJ [11]) | Ratio IC50 (EJ [12]) | Drug metabolism (Cytochrome P450 1A1 [13]) | Drug metabolism (Cytochrome P450 1A1 [14]) | Drug metabolism (Cytochrome P450 1A1 [15]) | Drug metabolism (Cytochrome P450 1A1 [16]) | Drug metabolism (Cytochrome P450 1A1 [17]) |
| --- | --- | --- | --- | --- | --- | --- | --- | --- | --- | --- | --- | --- | --- | --- | --- | --- | --- | --- |
| CC(C)(C)OC(=O)N1CC(CCl)c2ccccc21 (stereo unspecified) | > 25 | > 25 | > 25 | > 25 |  |  |  |  |  |  |  |  |  |  |  |  |  |  |
| COc1ccc2[nH]c(C(=O)N3CC(CCl)c4cc(F)ccc43)cc2c1 (stereo unspecified) | 18.6 | 5.04 | 14.8 | 6.2 | 15.8 | 3.1 | 5.11 | 11.9 | 16.8 | 5.1 | 3.1 | 1.3 | 0.9 | Metabolite_Detected | Metabolite_Detected | Metabolite_Detected | Metabolite_Detected |  |
| COc1ccc2[nH]c(C(=O)N3CC(CCl)c4ccc(O)cc43)cc2c1 (stereo unspecified) | 0.038 | 0.055 | 0.03 | 0.035 |  |  |  |  |  |  |  |  |  |  |  |  |  | Metabolite_Detected |
